Experimental data taken from ChEMBL document CHEMBL5705890, “Antitumor activity of an allosteric inhibitor of centromere-associated protein-E” (Proc Natl Acad Sci U S A, 2010).

Legend:
Format in all cases: functional
[1] = system: CWR22R; test: Anticancer activity against human 22Rv1 cells assessed as cell growth inhibition measured after 72 hrs by DAPI staining based analysis
Procedure, shortened: (§1)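 Cells were seeded and, after 24 h, DNA content was read as T0. Cells were then exposed to varying drug concentrations for a further 72 h (T72). Fixed cells were DAPI-stained and DNA content measured by automated imaging. T72 values were normalized to T0. GI50 is the concentration giving 50% growth inhibition between T0 and Ymax, obtained by curve fitting.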

[2] = system: 639-V; test: Anticancer activity against human 639-V cells assessed as cell growth inhibition measured after 72 hrs by DAPI staining based analysis; procedure, shortened: as §1
[3] = system: A-375; test: Anticancer activity against human A-375 cells assessed as cell growth inhibition measured after 72 hrs by DAPI staining based analysis; procedure, shortened: as §1
[4] = system: AGS; test: Anticancer activity against human AGS cells assessed as cell growth inhibition measured after 72 hrs by DAPI staining based analysis; procedure, shortened: as §1
[5] = Anticancer activity against human BC1 cells assessed as cell growth inhibition measured after 72 hrs by DAPI staining based analysis; procedure, shortened: as §1
[6] = system: BFTC-905; test: Anticancer activity against human BFTC-905 cells assessed as cell growth inhibition measured after 72 hrs by DAPI staining based analysis; procedure, shortened: as §1
[7] = system: CESS; test: Anticancer activity against human CESS cells assessed as cell growth inhibition measured after 72 hrs by DAPI staining based analysis
Procedure, shortened: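 Cells were seeded, and DNA content at 24 h after seeding (T0) was read by imaging of fixed, DAPI-stained cells. Cells were then exposed to a range of drug concentrations for a further 72 h (T72) and DNA content was read again. T72 values were normalized to T0, and GI50 was taken from curve fits as the concentration giving 50% growth inhibition relative to T0 and Ymax.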

[8] = Anticancer activity against human KPL-1 cells assessed as cell growth inhibition measured after 72 hrs by DAPI staining based analysis
[9] = system: MV4-11; test: Anticancer activity against human MV4-11 cells assessed as cell growth inhibition measured after 72 hrs by DAPI staining based analysis
[10] = system: NCI-H2171; test: Anticancer activity against human NCI-H2171 cells assessed as cell growth inhibition measured after 72 hrs by DAPI staining based analysis
[11] = system: NCI-H292; test: Anticancer activity against human NCI-H292 cells assessed as cell growth inhibition measured after 72 hrs by DAPI staining based analysis
[12] = system: OVCAR-4; test: Anticancer activity against human OVCAR-4 cells assessed as cell growth inhibition measured after 72 hrs by DAPI staining based analysis
[13] = system: OVCAR-5; test: Anticancer activity against human OVCAR-5 cells assessed as cell growth inhibition measured after 72 hrs by DAPI staining based analysis
[14] = system: RPMI-8226; test: Anticancer activity against human RPMI-8226 cells assessed as cell growth inhibition measured after 72 hrs by DAPI staining based analysis
[15] = Anticancer activity against human SCC-13 cells assessed as cell growth inhibition measured after 72 hrs by DAPI staining based analysis
[16] = system: SHP77; test: Anticancer activity against human SHP77 cells assessed as cell growth inhibition measured after 72 hrs by DAPI staining based analysis
[17] = system: SW1990; test: Anticancer activity against human SW1990 cells assessed as cell growth inhibition measured after 72 hrs by DAPI staining based analysis
[18] = system: SW 962; test: Anticancer activity against human SW 962 cells assessed as cell growth inhibition measured after 72 hrs by DAPI staining based analysis
[19] = system: 639-V; test: Anticancer activity against human 639-V cells assessed as cell doubling measured for 72 hrs by DAPI staining based analysis
[20] = system: 786-0; test: Anticancer activity against human 786-0 cells assessed as cell doubling measured for 72 hrs by DAPI staining based analysis
[21] = system: A204; test: Anticancer activity against human A204 cells assessed as cell doubling measured for 72 hrs by DAPI staining based analysis
[22] = Anticancer activity against human A7 cells assessed as cell doubling measured for 72 hrs by DAPI staining based analysis
[23] = system: C-33-A; test: Anticancer activity against human C-33-A cells assessed as cell doubling measured for 72 hrs by DAPI staining based analysis
[24] = Anticancer activity against human C4-1 cells assessed as cell doubling measured for 72 hrs by DAPI staining based analysis
[25] = system: FaDu; test: Anticancer activity against human FaDu cells assessed as cell doubling measured for 72 hrs by DAPI staining based analysis
[26] = system: G-401; test: Anticancer activity against human G-401 cells assessed as cell doubling measured for 72 hrs by DAPI staining based analysis
[27] = system: MC-IXC; test: Anticancer activity against human MC-IXC cells assessed as cell doubling measured for 72 hrs by DAPI staining based analysis
[28] = system: MDA-MB-468; test: Anticancer activity against human MDA-MB-468 cells assessed as cell doubling measured for 72 hrs by DAPI staining based analysis
[29] = Anticancer activity against human MV-522 cells assessed as cell doubling measured for 72 hrs by DAPI staining based analysis
[30] = system: NCI/ADR-RES; test: Anticancer activity against human NCI/ADR-RES cells assessed as cell doubling measured for 72 hrs by DAPI staining based analysis
[31] = system: NCI-N87; test: Anticancer activity against human NCI-N87 cells assessed as cell doubling measured for 72 hrs by DAPI staining based analysis
[32] = system: Raji; test: Anticancer activity against human Raji cells assessed as cell doubling measured for 72 hrs by DAPI staining based analysis
[33] = system: SAOS-2; test: Anticancer activity against human SAOS-2 cells assessed as cell doubling measured for 72 hrs by DAPI staining based analysis
[34] = system: SF-539; test: Anticancer activity against human SF-539 cells assessed as cell doubling measured for 72 hrs by DAPI staining based analysis
[35] = system: SK-LMS-1; test: Anticancer activity against human SK-LMS-1 cells assessed as cell doubling measured for 72 hrs by DAPI staining based analysis
[36] = system: SW948; test: Anticancer activity against human SW948 cells assessed as cell doubling measured for 72 hrs by DAPI staining based analysis
[37] = system: SW 962; test: Anticancer activity against human SW 962 cells assessed as cell doubling measured for 72 hrs by DAPI staining based analysis
[38] = system: T47D; test: Anticancer activity against human T47D cells assessed as cell doubling measured for 72 hrs by DAPI staining based analysis
[39] = system: T84; test: Anticancer activity against human T84 cells assessed as cell doubling measured for 72 hrs by DAPI staining based analysis
[40] = system: TK-10; test: Anticancer activity against human TK-10 cells assessed as cell doubling measured for 72 hrs by DAPI staining based analysis
[41] = system: YAPC; test: Anticancer activity against human YAPC cells assessed as cell doubling measured for 72 hrs by DAPI staining based analysis
[42] = system: MCF7; test: Antitumor activity against human MCF7 cells in xenograft model assessed as difference between median time to endpoint time of treated versus control group at 125 mg/kg
[43] = system: MX1; test: Antitumor activity against human MX1 cells in xenograft model assessed as tumor growth delay at 62.5 mg/kg relative to control

- GI50 [3]: 26 nM
- GI50 [4]: 29 nM
- GI50 [9]: 29 nM
- GI50 [10]: 24 nM
- GI50 [11]: 31 nM
- GI50 [12]: 30 nM
- GI50 [13]: 34 nM
- GI50 [14]: 27 nM
- GI50 [17]: 127 nM
SMILES: CC(C)Oc1ccc(C(=O)N[C@H](CNC(=O)CN(C)C)Cc2ccc(-c3cn4cccc([C@H](C)O)c4n3)cc2)cc1Cl [GSK-923295A]
- GI50 [1]: 29 nM
- GI50 [2]: 27 nM
- GI50 [5]: 83 nM
- GI50 [6]: 30 nM
- GI50 [7]: 19 nM
- GI50 [8]: 31 nM
- GI50 [15]: 58 nM
- GI50 [16]: 86 nM
- GI50 [18]: 21 nM
- Activity [19]: 3.86
- Activity [20]: 2.59
- Activity [21]: 1.46
- Activity [22]: 2.17
- Activity [23]: 3.13
- Activity [24]: 2.93
- Activity [25]: 2.61
- Activity [26]: 4.28
- Activity [27]: 2.67
- Activity [28]: 2.05
- Activity [29]: 2.81
- Activity [30]: 2.47
- Activity [31]: 2.53
- Activity [32]: 3.26
- Activity [33]: 1.5
- Activity [34]: 2.08
- Activity [35]: 2.84
- Activity [36]: 1.9
- Activity [37]: 2.46
- Activity [38]: 1.44
- Activity [39]: 2.77
- Activity [40]: 1.94
- Activity [41]: 2.14
- Time [42]: 15.8 days
- Activity [43]: 5%
